Source: ChEMBL document CHEMBL5143741, “Design, Synthesis, and Biological Activity of New CB2 Receptor Ligands: from Orthosteric and Allosteric Modulators to Dualsteric/Bitopic Ligands” (J Med Chem, 2022)
The source made the active and inactive calls.

Assays:
Cannabinoid receptor 1 [1] = target: T1, Cannabinoid receptor 1 (Homo sapiens, UniProt P21554); experiment: Displacement of [3H]-CP55,940 from human CB1R expressed in CHO-K1 cell membranes incubated for 2 hrs by liquid scintillation spectrometry relative to CP55,940; details: Membrane
T1 sequence (P21554 whole entry): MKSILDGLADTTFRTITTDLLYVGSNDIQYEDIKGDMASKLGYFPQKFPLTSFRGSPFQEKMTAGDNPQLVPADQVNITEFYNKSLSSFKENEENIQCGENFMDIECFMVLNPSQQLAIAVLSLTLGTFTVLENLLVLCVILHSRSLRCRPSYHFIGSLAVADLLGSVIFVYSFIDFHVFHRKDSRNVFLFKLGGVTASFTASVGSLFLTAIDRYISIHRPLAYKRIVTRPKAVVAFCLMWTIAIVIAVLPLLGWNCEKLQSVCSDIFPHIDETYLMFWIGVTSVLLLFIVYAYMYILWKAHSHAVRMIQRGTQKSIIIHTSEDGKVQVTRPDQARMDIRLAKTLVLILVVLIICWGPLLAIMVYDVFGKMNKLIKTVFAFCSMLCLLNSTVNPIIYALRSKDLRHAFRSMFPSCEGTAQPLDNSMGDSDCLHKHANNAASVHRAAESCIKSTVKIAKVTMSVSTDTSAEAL
Summary of the method: (§1)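 Membranes from CHO-K1 cells stably expressing hCB1R or hCB2R (50 μg protein) incubated with 1 nM [3H]CP55,940 and compound (0.10 nM–10 μM) in Tris binding buffer with 0.1% BSA, pH 7.4, for 120 min at 37 °C. Bound ligand filtered on GF/B and counted by liquid scintillation. Nonspecific binding defined with 1 μM unlabelled CP55,940; three-parameter fit; n = 3 in duplicate.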

Cannabinoid receptor 2 [2] = target: T2, Cannabinoid receptor 2 (Homo sapiens, UniProt P34972); experiment: Displacement of [3H]-CP55,940 from human CB2R expressed in CHO-K1 cell membranes incubated for 2 hrs by liquid scintillation spectrophotometry relative to CP55,940; details: Membrane; summary of the method: as §1
T2 sequence (P34972 whole entry): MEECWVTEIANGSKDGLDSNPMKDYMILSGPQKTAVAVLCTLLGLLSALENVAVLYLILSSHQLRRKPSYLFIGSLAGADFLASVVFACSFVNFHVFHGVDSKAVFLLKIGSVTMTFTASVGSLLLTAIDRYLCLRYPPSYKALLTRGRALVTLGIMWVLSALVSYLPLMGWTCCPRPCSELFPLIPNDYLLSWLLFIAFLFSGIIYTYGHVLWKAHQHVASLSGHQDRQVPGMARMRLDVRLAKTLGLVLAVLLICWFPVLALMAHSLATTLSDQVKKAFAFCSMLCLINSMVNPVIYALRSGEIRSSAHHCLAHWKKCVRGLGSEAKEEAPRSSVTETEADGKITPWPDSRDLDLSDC

Cannabinoid receptor 2 [3] = target: T2, Cannabinoid receptor 2; experiment: Agonist activity at human CB2 receptor expressed in CHO-K1 cells assessed as enhancement of beta arrestin-2 recruitment at 10 uM incubated for 90 mins by HitHunter chemiluminescence based assay relative to CP55,940; assay type: functional, cell-based
Summary of the method: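 PathHunter beta-arrestin2 recruitment in DiscoveRx CHO-K1 cells stably expressing hCB2R, seeded overnight in Opti-MEM with 1% FBS at 37 °C. Ligands (0.10 nM–10 μM) added for 90 min at 37 °C, then detection solution 60 min at room temperature and chemiluminescence read. Data expressed as % CP55,940 response and fitted by three-parameter nonlinear regression; n = 6 independent experiments in triplicate.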

Cannabinoid receptor 1 [4] = target: T1, Cannabinoid receptor 1; experiment: Displacement of [3H]-CP55,940 from human CB1R expressed in CHO-K1 cell membranes assessed as inhibition constant incubated for 2 hrs by liquid scintillation spectrometry analysis; set-up: species or system Membrane
Cannabinoid receptor 2 [5] = target: T2, Cannabinoid receptor 2; experiment: Agonist activity at human CB2 receptor expressed in CHO-K1 cells assessed as enhancement of beta arrestin-2 recruitment incubated for 90 mins by […] chemiluminescence based assay; assay type: functional, cell-based
Summary of the method: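 PathHunter beta-arrestin2 recruitment in DiscoveRx CHO-K1 cells stably expressing hCB2R, seeded overnight in Opti-MEM with 1% FBS at 37 °C. Ligands (0.10 nM–10 μM) added for 90 min at 37 °C, then detection solution 60 min at room temperature and chemiluminescence read.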

Cannabinoid receptor 2 [6] = target: T2, Cannabinoid receptor 2; experiment: Agonist activity at human CB2 receptor expressed in CHO-K1 cells assessed as inhibition of froskolin-stimulated cAMP accumulation at 10 uM incubated for 90 mins by HitHunter chemiluminescence based assay relative to CP55,940; assay type: functional, cell-based
Summary of the method: (§2)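 HitHunter assay in DiscoveRx CHO-K1 hCB2R cells, seeded overnight in Opti-MEM with 1% FBS, then put in assay buffer. Cells cotreated at 37 °C for 90 min with 10 μM forskolin and ligand (0.10 nM–10 μM). cAMP antibody/detection solutions added for 60 min at room temperature, then solution A for 180 min, then chemiluminescence read. Response given as % CP55,940; three-parameter fit; n = 6 in triplicate.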

Cannabinoid receptor 2 [7] = target: T2, Cannabinoid receptor 2; experiment: Agonist activity at human CB2 receptor expressed in CHO-K1 cells assessed as inhibition of froskolin-stimulated cAMP accumulation incubated for 90 mins by HitHunter chemiluminescence based assay; assay type: functional, cell-based
Summary of the method: as §2, with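 “read.” for “read. Response given as % CP55,940; three-parameter fit; n = 6 in triplicate.”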

Cannabinoid receptor 2 [8] = target: T2, Cannabinoid receptor 2; experiment: Displacement of [3H]-CP55,940 from human CB2R expressed in CHO-K1 cell membranes assessed as inhibition constant incubated for 2 hrs by liquid scintillation spectrometry; set-up: species or system Membrane
BV-2 [9] = experiment: Antiinflammatory activity in LPS-induced mouse microglial BV-2 cells assessed as decrease in IL-6 release at 1 uM preincubated for 1 hr followed by LPS-stimulation and measured after 4 hrs by ELISA; assay type: functional, cell-based; details: time 5.0 hrs
Summary of the method: (§3)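 Murine BV2 microglia given 1 μM compound 1 h before LPS (5 μg/mL), then stimulated 4 h. IL-6 or IL-10 in the medium measured by ELISA (pg/mL). Where used, SR144528 (1 μM) added 15 min before agonist. n = 3 independent experiments in duplicate; one-way ANOVA with Tukey test.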

[10] = Cytotoxicity against LPS/TNFalpha-induced HMC3 cells assessed as reduction in cell viability at 1 uM pretreated with compound for 1 hr followed by LPS/TNFalpha stimulation and measured after 24 hrs by MTT assay; assay type: toxicity, cell-based; details: human, hmc3, 25 h
Summary of the method: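 HMC3 microglial cells exposed to compound at 100 nM, 1 μM and 10 μM; viability read by MTT reduction. n = 3 independent experiments in triplicate; one-way ANOVA with Tukey test.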

HMC3 [11] = experiment: Antiinflammatory activity in LPS/TNFalpha-induced HMC3 cells assessed as decrease in IL-6 release at 1 uM pretreated with compound for 1 hr followed by LPS/TNFalpha stimulation and measured after 24 hrs by ELISA; assay type: functional, cell-based; details: Homo sapiens, time 25.0 hrs
Summary of the method: (§4)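 HMC3 human microglia in high-glucose DMEM with 10% FBS, pretreated 1 h with compound (100 nM–10 μM), then stimulated with LPS (10 μg/mL) plus TNFα (50 ng/mL) for 24 h. IL-6 or IL-10 in the medium measured by ELISA. SR144528 (1 μM) added 15 min before agonist where used; JWH133 served as positive control. n = 3 in duplicate; ANOVA with Tukey test.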

HMC3 [12] = experiment: Antiinflammatory activity in LPS/TNFalpha-induced HMC3 cells assessed as increase in IL-10 release at 1 uM pretreated with compound for 1 hr followed by LPS/TNFalpha stimulation and measured after 24 hrs by ELISA; assay type: functional, cell-based; details: Homo sapiens, time 25.0 hrs; summary of the method: as §4
Mus musculus [13] = experiment: Antinociceptive activity against oxaliplatin-induced neuropathic pain in CD-1 albino mouse assessed as decrease in neuropathic pain at 20 mg/kg, po measured after 15 to 60 mins by cold plate assay; assay type: functional; set-up: scale not given: the % may be the effect or the level left; details: time 15-60 min
Summary of the method: (§5)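 Male CD-1 mice (22–25 g) given oxaliplatin 2.4 mg/kg i.p. in 5% glucose on days 1–2, 5–9 and 12–14. On day 15 compound given orally at 1, 5 or 20 mg/kg in 1% carboxymethylcellulose. Cold plate held at 4 °C; latency to paw licking or lifting recorded (cut-off 60 s) at 15, 30, 45, 60 and 75 min. 16 mice per group over 2 experimental sets.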

Cannabinoid receptor 2 [14] = target: T2, Cannabinoid receptor 2; experiment: Agonist activity at human CB2 receptor expressed in CHO-K1 cells assessed as inhibition of froskolin-stimulated cAMP accumulation incubated for 90 mins in presence of SR144528 by HitHunter chemiluminescence based assay; assay type: functional, cell-based
Summary of the method: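 Forskolin (10 μM)-stimulated cAMP HitHunter assay in CHO-K1 hCB2R cells, 90 min at 37 °C. Ligand at 0.1 nM–10 μM given at the same time as a fixed 100 nM SR144528. Data given as % CP55,940; three-parameter fit; 3–6 independent experiments in triplicate.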

Cannabinoid receptor 2 [15] = target: T2, Cannabinoid receptor 2; experiment: Agonist activity at human CB2 receptor expressed in CHO-K1 cells assessed as inhibition of froskolin-stimulated cAMP accumulation at 50 nM incubated for 90 mins in presence of EC-21a by HitHunter chemiluminescence based assay relative to CP55,940; assay type: functional, cell-based
BV-2 [16] = experiment: Antiinflammatory activity in LPS-induced mouse microglial BV-2 cells assessed as increase in IL-10 release at 1 uM preincubated for 1 hr followed by LPS-stimulation and measured after 4 hrs by ELISA; assay type: functional, cell-based; details: time 5.0 hrs; summary of the method: as §3
Cannabinoid receptor 2 [17] = target: T2, Cannabinoid receptor 2; experiment: Agonist activity at human CB2 receptor expressed in CHO-K1 cells assessed as inhibition of froskolin-stimulated cAMP accumulation incubated for 90 mins in presence of EC-21a by HitHunter chemiluminescence based assay; assay type: functional, cell-based
Mus musculus [18] = experiment: Antinociceptive activity against oxaliplatin-induced neuropathic pain in po dosed CD-1 albino mouse assessed as decrease in neuropathic pain measured upto 75 min by cold plate assay; assay type: functional, organism-based; details: DDE = dose-dependent effect; summary of the method: as §5
Cannabinoid receptor 2 [19] = target: T2, Cannabinoid receptor 2; experiment: Agonist activity at human CB2 receptor expressed in CHO-k1 cells assessed as inhibition of froskolin-stimulated cAMP accumulation at 5 nM incubated for 90 mins in presence of EC-21a by HitHunter chemiluminescence based assay relative to CP55,940; assay type: functional, cell-based

SMILES: CCCCCCC(C)(C)c1ccc([C@@H]2C[C@H](O)CC[C@H]2CCCO)c(O)c1
- Emin (Cannabinoid receptor 1 [1]): 0%
- Emin (Cannabinoid receptor 2 [2]): 0%

SMILES: Cc1c(Br)cn(Cc2ccc(F)cc2)c(=O)c1NC(=O)C1CCCCCC1
- Emin (Cannabinoid receptor 1 [1]; filed as agonist): 103%
- Emax (Cannabinoid receptor 2 [3]): 1.4%
- Emin (Cannabinoid receptor 2 [2]; filed as agonist): 130%
- Ki (Cannabinoid receptor 1 [4]): > 10 µM
- EC50 (Cannabinoid receptor 2 [5]): > 10 µM
- Emax (Cannabinoid receptor 2 [6]): 2.5%
- EC50 (Cannabinoid receptor 2 [7]): > 10 µM
- Ki (Cannabinoid receptor 2 [8]): 0.019 µM

SMILES: Cc1c(Br)cn(CCCc2cn(CCCCCn3c(C)c(Br)cc(C(=O)NC4CCCCCC4)c3=O)nn2)c(=O)c1NC(=O)C1CCCCCC1
- Activity (BV-2 [9]): Active
- Activity [10]: Non-Toxic
- Emin (Cannabinoid receptor 1 [1]; filed as agonist): 89%
- Emax (Cannabinoid receptor 2 [3]): 30%
- Activity (HMC3 [11]): Active
- Emin (Cannabinoid receptor 2 [2]; filed as agonist): 40%
- Activity (HMC3 [12]): Active
- Ki (Cannabinoid receptor 1 [4]): > 10 µM
- EC50 (Cannabinoid receptor 2 [5]): > 10 µM
- Emax (Cannabinoid receptor 2 [6]; filed as agonist): 52%
- EC50 (Cannabinoid receptor 2 [7]): 0.073 µM
- Activity (Mus musculus [13]): 100%
- EC50 (Cannabinoid receptor 2 [14]): 0.061 µM
- EC50 (Cannabinoid receptor 2 [15]): 0.008 µM
- Ki (Cannabinoid receptor 2 [8]): 0.0014 µM
- Activity (BV-2 [16]): Active
- EC50 (Cannabinoid receptor 2 [17]): 0.0022 µM
- Activity (Mus musculus [18]): Dde

SMILES: Cc1c(Br)cn(Cc2cn(CCCCCn3c(C)c(Br)cc(C(=O)NC4CCCCCC4)c3=O)nn2)c(=O)c1NC(=O)C1CCCCCC1
- Emax (Cannabinoid receptor 2 [3]; filed as agonist): 41%
- EC50 (Cannabinoid receptor 2 [5]): > 10 µM
- Emax (Cannabinoid receptor 2 [6]): 22%
- EC50 (Cannabinoid receptor 2 [7]): > 10 µM

SMILES: Cc1c(Br)cn(Cc2cn(CCCn3c(C)c(Br)cc(C(=O)NC4CCCCCC4)c3=O)nn2)c(=O)c1NC(=O)C1CCCCCC1
- Emax (Cannabinoid receptor 2 [3]; filed as agonist): 53%
- EC50 (Cannabinoid receptor 2 [5]): 0.56 µM
- Emax (Cannabinoid receptor 2 [6]): 21%
- EC50 (Cannabinoid receptor 2 [7]): > 10 µM

SMILES: Cc1c(Br)cc(C(=O)NC2CCCCCC2)c(=O)n1Cc1ccc(F)cc1
- Emin (Cannabinoid receptor 1 [1]): 29%
- Emax (Cannabinoid receptor 2 [3]; filed as agonist): 45%
- Emin (Cannabinoid receptor 2 [2]): 13%
- Ki (Cannabinoid receptor 1 [4]): 0.00079 µM
- EC50 (Cannabinoid receptor 2 [5]): 0.063 µM
- Emax (Cannabinoid receptor 2 [6]; filed as agonist): 76%
- EC50 (Cannabinoid receptor 2 [7]): 0.02 µM
- Ki (Cannabinoid receptor 2 [8]): 0.007 µM

SMILES: Cc1nc(OCCCCCn2cc(CCCn3cc(Br)c(C)c(NC(=O)C4CCCCCC4)c3=O)nn2)c(C(=O)NC2CCCCCC2)cc1Br
- Emin (Cannabinoid receptor 1 [1]; filed as agonist): 95%
- Emax (Cannabinoid receptor 2 [3]; filed as agonist): 43%
- Emin (Cannabinoid receptor 2 [2]; filed as agonist): 52%
- Ki (Cannabinoid receptor 1 [4]): > 10 µM
- EC50 (Cannabinoid receptor 2 [5]): > 10 µM
- Emax (Cannabinoid receptor 2 [6]): 38%
- Emax (Cannabinoid receptor 2 [19]): 29%
- EC50 (Cannabinoid receptor 2 [7]): 0.008 µM
- Emax (Cannabinoid receptor 2 [14]): 39%
- Emax (Cannabinoid receptor 2 [15]): 38%
- Ki (Cannabinoid receptor 2 [8]): 0.0019 µM
- Emax (Cannabinoid receptor 2 [17]): 20%

SMILES: Cc1c(Br)cn(CCCc2cn(CCCn3c(C)c(Br)cc(C(=O)NC4CCCCCC4)c3=O)nn2)c(=O)c1NC(=O)C1CCCCCC1
- Emax (Cannabinoid receptor 2 [3]; filed as agonist): 46%
- EC50 (Cannabinoid receptor 2 [5]): > 10 µM
- Emax (Cannabinoid receptor 2 [6]): 21%
- EC50 (Cannabinoid receptor 2 [7]): > 10 µM
